6 compounds from ChEMBL document CHEMBL3259771, “Probing the aurone scaffold against Plasmodium falciparum: design, synthesis and antimalarial activity” (Eur J Med Chem, 2014) can be followed below.

≈ marks a conversion by molar mass, not a printed value. Calls of active or inactive are those of the source. The calls are words filed in the database; no cut-off is given here.

Data set [1] deals with Plasmodium falciparum. Nature of the data set: Antiplasmodial activity against chloroquine-resistant ring stage Plasmodium falciparum W2 infected in human RBC after 48 hrs by flow cytometric analysis. The conditions noted are these: W2, 48 h. Format: functional, organism-based. An outline of the steps: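 Ring-stage W2 parasites at 1% in human erythrocytes, synchronized with 5% sorbitol. Incubated with compound 48 h at 37 °C in RPMI-1640 with 25 mM HEPES pH 7.4, 10% heat-inactivated human serum (or 0.5% Albumax/2% human serum) and hypoxanthine, under 3% O₂/5% CO₂/[…]. Cells fixed in 2% formaldehyde, stained in PBS with NH₄Cl, 0.1% Triton X-100 and 1 nM YOYO-1, then counted by flow cytometry.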

The subject of data set [2] is Plasmodium falciparum. Put plainly: Inhibition of Plasmodium falciparum falcipain-2 up to 50 uM.
A further data set deals with HEK-293T. Put plainly: Cytotoxicity against HEK293T cells after 48 hrs by MTT assay. Format: cell-based. The settings on record: Homo sapiens.
Data set [3] in a line: Water-lipid distribution coefficient, log D of the compound at pH 7.4. Format: physicochemical.
Data set [4] in a line: Vacuolar accumulation ratio of the compound. Format: ADME. The gist of the method:
(§1)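 Calculated rather than measured. VAR: predicted trapping in acidic digestive vacuole from pH-dependent water/lipid distribution (log D). LAR: expected fraction concentrating in the vacuole's lipid component.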

A short description of data set [5]: Lipid accumulation ratio of the compound. Format: physicochemical. An outline of the steps:
as §1

The nature of data set [6]: Water-lipid distribution coefficient, log D of the compound at pH 5.2. Format: physicochemical.
Data set [7] can be described thus: Inhibition of hemozoin-like crystal formation up to 1 mM after 5 days. Format: functional. An outline of the steps:
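Hemozoin-like crystal stock suspension sonicated 3 min and diluted in fresh broth medium. Compounds in wells at 0–1000 final concentration after 0.22 filtration. Incubated at 37 °C, 5% CO₂, 5 days, then scored for presence or absence of crystal growth. Triplicate.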

The nature of data set [8]: Selectivity index, ratio of EC50 for HEK293T cells to IC50 for chloroquine-resistant ring stage Plasmodium falciparum W2. Format: functional, HEK-293T.
Data set [9] has as its system Plasmodium falciparum. Nature of the data set: Antimalarial activity against chloroquine-resistant ring stage Plasmodium falciparum Dd2 infected in human erythrocytes after 48 hrs by SYBR Green I staining-based isobologram method in presence of chloroquine. Format: functional. An outline of the steps: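 Fixed-ratio isobologram: IC50s of each drug alone found first, then 2-fold dilution dose-response series at IC50 ratios 5:0, 4:1, 3:2, 2:3, 1:4, 0:5. Early ring-stage parasitized erythrocytes at 1% parasitaemia, 3% haematocrit, triplicate wells, 48 h at 37 °C. Growth read by SYBR Green I fluorescence, nonlinear regression. Interaction from sum of FICs (IC50 in combination/IC50 alone).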

Data set [10] is described as follows: Inhibition of Plasmodium falciparum falcipain-2.
Data set [11] in a line: Inhibition of hemozoin-like crystal formation after 5 days. Format: functional. The conditions noted are these: 120 h. An outline of the steps:
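Hemozoin-like crystal stock suspension sonicated 3 min, diluted in fresh broth. Compounds 0.22-filtered, then added across a 0–1000 final range. Incubated 37 °C, 5% CO2 for 5 days, scored for presence or absence of crystal growth. Triplicate.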

In the data set with Plasmodium falciparum [1], `Nc1ccc(-c2ccc3c(c2)O/C(=C\c2ccccc2)C3=O)cn1` yielded an IC50 of 3.03 µM. The inhibition entry (in the data set with Plasmodium falciparum [2]; in [7]) was “inactive” in each case. Besides, in the data set with HEK-293T, the EC50 is above 100 µM. In addition, the logD in [3] came out at 5.18; in data set [6], 4.21. The Ratio in [4] was found to be 9.2; in [5], 150233. In addition, the “Selectivity Index” value in data set [8] is above 33.

For `O=C1/C(=C/c2ccccc2)Oc2c1ccc(O)c2CN1CCOCC1`, the midpoint of inhibition in the data set with Plasmodium falciparum [1], the IC50, lay at 3.34 µM. Further, in the data set with Plasmodium falciparum [9], the CI was 1.06. This compound also yielded an EC50 with HEK-293T above 100 µM. Besides, the logD turned out to be 2.42 in data set [3] and 1.19 in data set [6]. For the same compound, the Ratio in data set [4] was determined as 17.2; in [5], 265. In addition, in [7], the inhibition entry is “inactive”. Moreover, in data set [8], the “Selectivity Index” value was above 30.

With `Nc1ccc(-c2ccc(/C=C3\Oc4ccccc4C3=O)cc2)cn1`, inhibition in the data set on Plasmodium falciparum [1] was half-maximal at 3.7 µM (IC50). In addition, the inhibition result (with Plasmodium falciparum [2]; in data set [7]) was “inactive” throughout. In the data set with HEK-293T, this compound returned an EC50 above 100 µM. Moreover, the logD in data set [3] worked out at 3.67; in [6], 2.7. The figures for the Ratio in data set [4] and in [5] were 9.2 and 4643, respectively. Besides, the “Selectivity Index” value in data set [8] is reported as above 27.

Turning to `COc1cccc2c1O/C(=C\c1ccc(Cl)cc1Cl)C2=O`, the concentration for half-maximal inhibition (IC50) in the data set on Plasmodium falciparum [1] was 4.8 µM; in data set [10], 18.6 µM. The same compound showed an EC50 in the data set on HEK-293T above 100 µM. The “Selectivity Index” value in data set [8] is above 21.

Turning to `Nc1ccc(-c2cccc(/C=C3\Oc4ccccc4C3=O)c2)cn1`, the IC50 in the data set on Plasmodium falciparum [1] came to 2.56 µM. Besides, the inhibition entry (in the data set on Plasmodium falciparum [2]; in data set [7]) was “inactive” in each case. The response in the data set with HEK-293T was half-maximal at 79 µM (EC50). Further, the logD was found to be 3.67 in [3] and 2.7 in [6]. Besides, the Ratio in data set [4] turned out to be 9.2; in data set [5] it was 4643. Besides, in data set [8], the “Selectivity Index” value is above 31.

Regarding `CCN(CC)CCCC(C)Nc1ccnc2cc(Cl)ccc12` (stereo unspecified) [CHLOROQUINE], the MIC in data set [11] was 125 µM (≈ 40 µg/mL).
